Source: ChEMBL document CHEMBL3745658, “An Orally Bioavailable, Indole-3-glyoxylamide Based Series of Tubulin Polymerization Inhibitors Showing Tumor Growth Inhibition in a Mouse Xenograft Model of Head and Neck Cancer” (J Med Chem, 2015)
In brackets after ≈: the same amount, converted by molar mass. Activity calls are given as the source filed them. The rule behind the calls is not given here.

Assays:
[1] = system: FaDu; experiment: Cytotoxicity against human FADU cells assessed as reduction in cell viability after 72 hrs by MTT assay; format: functional; conditions: read-out: LC50 (the source's name)
[2] = Solubility in 2% DMSO containing 50 mM potassium phosphate buffer solution at pH 7.4 by dynamic light scattering method; conditions: 50 mM potassium phosphate buffer with 2% DMSO
[3] = biological target: T1, Tubulin (Sus scrofa) (UniProt P02554+P02550); experiment: Displacement of [3H]-paclitaxel from biotinylated porcine tubulin after 25 mins by competitive binding assay; format: protein assay
Method in brief: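 Biotinylated porcine tubulin precoupled to SPA beads for 30 min at 4 °C, then 0.05 μM [3H]-paclitaxel and test compound added in G-PEM with 1 mM GTP, 3% DMSO, duplicate wells, 25 min at rt. Nonspecific binding taken with 1000-fold unlabeled excess. IC50 from seven-point semilog curves, four-parameter fit.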

[4] = biological target: T1, Tubulin (Sus scrofa); experiment: Displacement of [3H]-vinblastine from biotinylated porcine tubulin after 15 mins by competitive binding assay; format: protein assay
Method in brief: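 Biotinylated porcine tubulin, 0.2 μM [3H]-vinblastine, SPA beads and test compound combined together in G-PEM with 1 mM GTP, 3% DMSO, duplicate wells, 15 min at rt before counting. Nonspecific binding taken with 1000-fold unlabeled excess. IC50 from seven-point semilog curves, four-parameter fit.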

[5] = Solubility in 2% DMSO containing 50 mM potassium phosphate buffer solution pH 7.4 at 10 uM by dynamic light scattering method; conditions: pH 7.4, 10 µM
[6] = Metabolic stability in CD-1 mouse liver microsomes assessed as half life at 1 uM preincubated for 5 mins before addition of NADPH by LC-MS/MS method; format: ADME
[7] = system: MES-SA/Dx5; experiment: Cytotoxicity against multidrug resistant human MES-SA/Dx5 cells assessed as reduction in cell viability after 72 hrs by MTT assay; format: functional, cell-based
Method in brief: (§1)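 Cells plated at an appropriate density and left 24 h to attach, then dosed in triplicate with compound diluted from 10 mM DMSO stocks into full growth medium (added at 2× final concentration). After 72 h, cells PBS-washed and given MTT (0.5 mg/mL in PBS) for 45−60 min. Formazan dissolved in 0.1 M HCl/2-propanol, A570 read (650 nm reference). Viability normalised to DMSO control; LC50 by nonlinear regression.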

[8] = system: SCC-4; experiment: Cytotoxicity against human SCC4 cells assessed as reduction in cell viability after 72 hrs by MTT assay; format: functional, cell-based; method in brief: as §1
[9] = system: SK-MEL-28; experiment: Cytotoxicity against human SK-MEL-28 cells assessed as reduction in cell viability after 72 hrs by MTT assay; format: functional, cell-based; method in brief: as §1
[10] = system: SH-SY5Y; experiment: Cytotoxicity against human SH-SY5Y cells assessed as reduction in cell viability after 72 hrs by MTT assay; format: functional, cell-based; method in brief: as §1
[11] = system: MES-SA; experiment: Cytotoxicity against human MES-SA cells assessed as reduction in cell viability after 72 hrs by MTT assay; format: functional, cell-based; method in brief: as §1
[12] = biological target: T2, Tubulin (Sus scrofa, UniProt P02554+P02550); experiment: Displacement of [3H]-colchicine from biotinylated porcine tubulin after 2 hrs by competitive binding assay; format: protein assay
Method in brief: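 Biotinylated porcine tubulin (750 ng/well) with 0.1 μM [3H]-colchicine and test compound in G-PEM with 1 mM GTP, 3% DMSO, duplicate wells, 2 h at 37 °C. Streptavidin SPA beads then added for 45 min at 37 °C. Nonspecific binding taken with 1000-fold unlabeled excess. IC50 from seven-point semilog curves, four-parameter fit.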

[13] = biological target: T2, Tubulin; experiment: Inhibition of porcine brain tubulin polymerization assessed as reduction in GTP-induced microtubule assembly after 60 mins by OD340 method

COc1cc(NC(=O)C(=O)c2cn(C(C)C)c3ccccc23)ccn1
CC50 [1]: 1750 nM

COc1ccc(NC(=O)C(=O)c2cn(C(C)C)c3cnccc23)cn1
CC50 [1]: > 10000 nM

COc1ccc(NC(=O)C(=O)c2cn(CCC(=O)O)c3ccccc23)cn1
solubility kinetic [2]: > 200 µM
CC50 [1]: > 10000 nM

COC(=O)CCn1cc(C(=O)C(=O)Nc2ccc(OC)nc2)c2ccccc21
CC50 [1]: 168 nM

CCC(C)n1cc(C(=O)C(=O)Nc2ccc(OC)nc2)c2ccccc21 (configuration not stated)
CC50 [1]: 68 nM

COc1ccc(NC(=O)C(=O)c2cc(C(C)C)n3ccccc23)cn1
solubility kinetic [2]: 10 µM (≈ 3.37 µg/mL)
Activity [3]: inactive
Activity [4]: inactive
solubility [5]: soluble
CC50 [1]: 160 nM
half-life at 1 µM [6]: < 5 min

CC(C)n1cc(C(=O)C(=O)Nc2ccc(C(F)(F)F)nc2)c2ccccc21
CC50 [1]: > 10000 nM

COc1ccc(NC(=O)C(=O)c2cn(C(C)C)c3ncccc23)cn1
Activity [3]: inactive
Activity [4]: inactive
CC50 [1]: 126 nM

COc1nc(NC(=O)C(=O)c2cn(C(C)C)c3ccccc23)ns1
CC50 [1]: > 10000 nM

COc1ccc(NC(=O)C(=O)c2cn(C(C)C)c3cccc(Cl)c23)cn1
CC50 [1]: 2130 nM

COCCn1cc(C(=O)C(=O)Nc2ccc(OC(F)(F)F)cc2)c2ccccc21
Activity [3]: inactive
Activity [4]: Active
CC50 [1]: 487 nM

COc1ccc(NC(=O)C(=O)c2cn(CC(C)C)c3ccccc23)cn1
CC50 [1]: 317 nM

CCn1cc(C(=O)C(=O)Nc2ccncc2)c2ccccc21
CC50 [1]: > 10000 nM

COCCn1cc(C(=O)C(=O)Nc2ccc(OCC(=O)O)nc2)c2ccccc21
solubility kinetic [2]: > 200 µM
CC50 [1]: > 10000 nM

CCn1cc(C(=O)C(=O)Nc2ccnc(OC)c2)c2ccccc21
CC50 [1]: 4180 nM

COCCc1cc(C(=O)C(=O)Nc2ccc(OC)nc2)c2ccccn12
CC50 [1]: 36 nM
half-life at 1 µM [6]: 6 min

CC[C@]1(O)C[C@@H]2CN(CCc3c([nH]c4ccccc34)[C@@](C(=O)OC)(c3cc4c(cc3OC)N(C)[C@H]3[C@@](O)(C(=O)OC)[C@H](OC(C)=O)[C@]5(CC)C=CCN6CC[C@]43[C@@H]65)C2)C1
Activity [7]: inactive

COCCn1cc(C(=O)C(=O)Nc2ccc(C(F)(F)F)nc2)c2ccccc21
CC50 [1]: > 10000 nM

COCCn1cc(C(=O)C(=O)Nc2ccc(OC)nc2)c2ccccc21
CC50 [1]: 17 nM
half-life at 1 µM [6]: 11 min
Activity [7]: Active
Activity [8]: Active
Activity [9]: Active
Activity [10]: Active
Activity [11]: Active

COc1ccc(NC(=O)C(=O)c2cn(C(C)C)c3cccnc23)cn1
CC50 [1]: > 10000 nM

COCCn1cc(C(=O)C(=O)Nc2ccc(OC)nc2)c2cc(OC)ccc21
CC50 [1]: > 10000 nM

COc1ccc(NC(=O)C(=O)c2cn(C(C)C)c3cccc(OC)c23)cn1
CC50 [1]: 7780 nM

CCn1cc(C(=O)C(=O)Nc2ccc(OC)nc2)c2ccccc21
solubility kinetic [2]: 10 µM (≈ 3.23 µg/mL)
Activity [3]: inactive
Activity [4]: Active
solubility [5]: soluble
CC50 [1]: 219 nM

COc1nsc(NC(=O)C(=O)c2cn(C(C)C)c3ccccc23)n1
CC50 [1]: 10400 nM

COc1ccc(NC(=O)C(=O)c2cn(C(C)C)c3cc(Cl)ccc23)cn1
CC50 [1]: 1770 nM

COCCc1cc(C(=O)C(=O)Nc2ccc(OC(F)(F)F)cc2)c2ccccn12
CC50 [1]: 758 nM

COCCn1cc(C(=O)C(=O)Nc2ccnc(OC)c2)c2ccccc21
CC50 [1]: 235 nM

CCCCn1cc(C(=O)C(=O)Nc2ccc(OC)nc2)c2ccccc21
CC50 [1]: 18 nM

COCCn1cc(C(=O)C(=O)Nc2ccc(OC)nc2)c2cc(Cl)ccc21
CC50 [1]: > 10000 nM

COc1ccc2c(C(=O)C(=O)Nc3ccc(OC)nc3)cn(C(C)C)c2c1
CC50 [1]: > 10000 nM

COc1ccc(NC(=O)C(=O)c2cn(CC(C)(C)OC)c3ccccc23)cn1
CC50 [1]: > 10000 nM

COc1ccc(NC(=O)C(=O)c2cn(C(C)C)c3ccc(Cl)cc23)cc1
CC50 [1]: > 10000 nM

COc1ccc(NC(=O)C(=O)c2cn(C(C)(C)COCC(=O)O)c3ccccc23)cn1
solubility kinetic [2]: > 200 µM
CC50 [1]: > 10000 nM

CC(C)n1cc(C(=O)C(=O)Nc2cccnc2)c2ccccc21
CC50 [1]: > 10000 nM

COc1ccc2c(c1)c(C(=O)C(=O)Nc1ccc(OC)nc1)cn2C(C)C
CC50 [1]: > 10000 nM

CC(C)n1cc(C(=O)C(=O)Nc2ccncc2)c2ccccc21
CC50 [1]: > 10000 nM

CCOc1ccc(NC(=O)C(=O)c2cn(C(C)C)c3ccccc23)cn1
CC50 [1]: 175 nM

COc1ccc(NC(=O)C(=O)c2cn(CC3CCO3)c3ccccc23)cn1 (configuration not stated)
CC50 [1]: 686 nM

COc1ccc(NC(=O)C(=O)c2cn(C(C)C)c3c(OC)cccc23)cn1
CC50 [1]: > 10000 nM

CC(C)n1cc(C(=O)C(=O)Nc2ccc(OC(F)(F)F)cc2)c2ccccc21
CC50 [1]: 8930 nM

COc1ccc(NC(=O)C(=O)c2cn(CCOC(C)C)c3ccccc23)cn1
CC50 [1]: 211 nM
half-life at 1 µM [6]: 23 min

COc1ccc(NC(=O)C(=O)c2cn(C(C)C)c3ccccc23)cc1
CC50 [1]: 181 nM

COc1cc2c(c(OC)c1OC)-c1ccc(OC)c(=O)cc1[C@@H](NC(C)=O)CC2
Activity [7]: inactive

COCCn1cc(C(=O)C(=O)Nc2ccc(OC)cc2)c2ccccc21
CC50 [1]: 59 nM

CCOC(=O)COc1ccc(NC(=O)C(=O)c2cn(CCOC)c3ccccc23)cn1
CC50 [1]: > 10000 nM

CCc1cc(C(=O)C(=O)Nc2ccc(OC)nc2)c2ccccn12
CC50 [1]: 110 nM

COc1ccc(NC(=O)C(=O)c2cn(C(C)C)c3ccncc23)cn1
CC50 [1]: > 10000 nM

COc1ccc(NC(=O)C(=O)c2cn(C(C)C)c3ccc(Cl)cc23)cn1
CC50 [1]: > 10000 nM

COCCn1cc(C(=O)C(=O)Nc2ccc(OC(C)(C)C)nc2)c2ccccc21
CC50 [1]: 858 nM

CC(C)Oc1ccc(NC(=O)C(=O)c2cn(C(C)C)c3ccccc23)cn1
CC50 [1]: 408 nM
half-life at 1 µM [6]: 66 min

CC(=O)O[C@H]1C(=O)[C@@]2(C)[C@H]([C@H](OC(=O)c3ccccc3)[C@]3(O)C[C@H](OC(=O)[C@H](O)[C@@H](NC(=O)c4ccccc4)c4ccccc4)C(C)=C1C3(C)C)[C@]1(OC(C)=O)CO[C@@H]1C[C@@H]2O
Activity [7]: inactive

COc1ccc(NC(=O)C(=O)c2cn(C(C)C)c3ccccc23)nn1
CC50 [1]: 2270 nM

COCCn1cc(C(=O)C(=O)Nc2ccc(OC)nc2)c2cccnc21
IC50 [12]: 940 nM
IC50 [13]: 2600 nM
Activity [3]: inactive
Activity [4]: inactive
CC50 [1]: 27 nM
Activity [7]: Active
Activity [8]: Active
Activity [9]: Active
Activity [10]: Active
Activity [11]: Active

COc1ccc(NC(=O)C(=O)c2cn(C3CCCC3)c3ccccc23)cn1
CC50 [1]: 370 nM

COc1ccc(NC(=O)C(=O)c2cn(C(C)C)c3c(Cl)cccc23)cn1
CC50 [1]: 10200 nM

COc1ccc(NC(=O)C(=O)c2cn(C(C)C)c3ccccc23)cc1OC
CC50 [1]: > 10000 nM

COCCn1cc(C(=O)C(=O)Nc2ccncc2)c2ccccc21
CC50 [1]: > 10000 nM

COCCn1cc(C(=O)C(=O)Nc2cnc(OC)nc2)c2ccccc21
CC50 [1]: 55 nM
